The nature of series [1]: PBS buffer - Octanol distribution coefficient, logD of the compound at pH 7.4 by UHPLC-DAD-MS analysis. It is filed as physicochemical. In a few lines: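 Compound (0.25 mg) was put into 500 μL of a 1:1 water–octanol (logP) or PBS pH 7.4–octanol (logD) mixture. Samples were shaken 30 min and centrifuged 10 min at 10,000 rcf. Each phase was quantified by UHPLC-DAD-MS against calibration lines.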

Series [2] deals with T1, 3-hydroxyacyl-CoA dehydrogenase type-2 (Homo sapiens) (UniProt Q99714).
T1 sequence (whole entry): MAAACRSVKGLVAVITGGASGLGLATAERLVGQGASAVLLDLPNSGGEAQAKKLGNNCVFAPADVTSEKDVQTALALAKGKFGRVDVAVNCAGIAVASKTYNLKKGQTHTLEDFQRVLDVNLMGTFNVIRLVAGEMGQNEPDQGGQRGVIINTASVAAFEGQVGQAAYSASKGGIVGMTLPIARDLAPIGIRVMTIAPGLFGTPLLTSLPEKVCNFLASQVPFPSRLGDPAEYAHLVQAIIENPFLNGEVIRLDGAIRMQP
Briefly: Inhibition of recombinant 17beta-HSD10 (unknown origin) expressed in Escherichia coli BL21 (DE3) assessed as residual activity at 10 uM using acetoacetyl-CoA as substrate by SAAC method relative to control. In outline: (§1)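 Recombinant 17β-HSD10 from E. coli BL21(DE3), 0.15 μg, was mixed with 320 μmol/L NADH in Tris-HCl pH 7.4 assay buffer. It was preincubated 5 min at 37 °C with 1 or 10 μM inhibitor or vehicle, then 320 μmol/L acetoacetyl-CoA was added. A340 was followed for 5 min. Residual activity is % of control, triplicate mean ± SD, with t-test versus control.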

Series [3] deals with T1, 3-hydroxyacyl-CoA dehydrogenase type-2 (Homo sapiens). Briefly: Inhibition of recombinant 17beta-HSD10 (unknown origin) expressed in Escherichia coli BL21 (DE3) assessed as residual activity at 1 uM using acetoacetyl-CoA as substrate by SAAC method relative to control. In a few lines:
as §1

Series [4] concerns the target T2, 3-hydroxyacyl-CoA dehydrogenase type-2 (Homo sapiens, UniProt Q99714).
T2 sequence (Q99714 whole entry): T1 sequence (whole entry)
Briefly: Inhibition of recombinant 17beta-HSD10 (unknown origin) expressed in Escherichia coli BL21 (DE3) assessed as residual activity using acetoacetyl-CoA as substrate by SAAC method. In a few lines: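 Recombinant 17β-HSD10 from E. coli BL21(DE3), 0.15 μg, was mixed with 320 μmol/L NADH in 10 mM Tris-HCl pH 7.4 buffer (150 mM NaCl, 1 mM DTT, 0.001% Tween 20, 0.01% BSA). It was preincubated 5 min at 37 °C with inhibitor, then 320 μmol/L acetoacetyl-CoA was added. A340 was followed for 5 min. IC50 came from non-linear regression of ≥3 independent runs in triplicate; Ki was calculated from IC50 per Cer et al.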

The species entered for a further series is Sus scrofa. Put plainly: Inhibition of pig brain mitochondrial Complex I assessed as rotenone-sensitive rate of the NADH oxidation by measuring activity by spectrophotometric ally method (reference value: 100 + /- 3.3%). More on the design: scale not given: the % may be the effect or the level left. The note with it: Mitochondria. In outline: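 Sonicated pig brain mitochondria (1 mg/mL protein) were held in 25 mM KH2PO4, 5 mM MgCl2 pH 7.2 with 2 mM KCN. They were incubated with 50 μM drug for 30 min at 30 °C. The reaction was started with coenzyme Q10 and NADH (100 μM each), and A340 was read for 5 min. The rotenone (10 μM)-insensitive background was subtracted. At least three measurements.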

Series [5] has as its target T3, Amine oxidase [flavin-containing] A (Sus scrofa, UniProt Q6Q2J0).
T3 sequence (Q6Q2J0 whole entry): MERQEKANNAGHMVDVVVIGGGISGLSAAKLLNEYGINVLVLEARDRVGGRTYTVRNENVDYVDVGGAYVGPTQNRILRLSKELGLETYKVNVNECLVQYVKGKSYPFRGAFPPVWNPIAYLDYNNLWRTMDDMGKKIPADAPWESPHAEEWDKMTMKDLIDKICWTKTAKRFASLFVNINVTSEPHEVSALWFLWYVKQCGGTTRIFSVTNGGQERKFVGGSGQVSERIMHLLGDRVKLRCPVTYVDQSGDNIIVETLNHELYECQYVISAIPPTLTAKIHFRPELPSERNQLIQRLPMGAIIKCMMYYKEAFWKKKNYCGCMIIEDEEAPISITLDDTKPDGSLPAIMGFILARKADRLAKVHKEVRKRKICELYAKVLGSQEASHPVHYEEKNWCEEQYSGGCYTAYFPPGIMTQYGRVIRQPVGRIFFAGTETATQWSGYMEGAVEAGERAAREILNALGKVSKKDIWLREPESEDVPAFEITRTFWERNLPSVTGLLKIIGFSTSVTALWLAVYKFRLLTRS
Put plainly: Inhibition of pig brain mitochondrial MAO-A using [3H]5-HT as substrate incubated for 60 mins by liquid scintillation counting analysis. It is filed as mitochondria, Mitochondria. In outline:
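Pig brain mitochondria were preincubated with drug at 5–7 concentrations (1–1000 μM) for 60 min at 37 °C. Radiolabelled substrate was then added: [3H]5-HT for MAO-A (20 min) or [14C]PEA for MAO-B (1 min). The aldehyde product was counted by liquid scintillation. IC50 came from four-parameter logistic fits; mean ± SE of ≥2 runs.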

The next series has as its system HEK293. Put plainly: Cytotoxicity against human HEK293 cells assessed as change in ATP level at 10 uM measured after 48 hrs by CellTiter-Glo assay. The conditions noted are these: hek293, 48 h. It is filed as toxicity, cell-based. In outline: (§2)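 HEK293 or SH-SY5Y cells in DMEM with 10% FBS, 2 mM glutamine and NEAA were seeded at 7,500 cells per well and grown 24 h. They were then exposed to 1 or 10 μM compound (final 1% DMSO) for 48 h. ATP was read by CellTiter-Glo luminescence after CellTox Green, normalised to 1% DMSO and 100 μM valinomycin controls. At least two experiments in tetraplicate.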

Series [6] deals with SH-SY5Y. Put plainly: Cytotoxicity against human SH-SY5Y cells assessed as change in ATP level at 10 uM measured after 48 hrs by CellTiter-Glo assay. It is filed as toxicity, cell-based. In a few lines: as §2
On the technique in general: In ATP-based viability assays light output follows the ATP content of the culture.

Series [7] in a line: Partition coefficient between Water and Octanol, logP of the compound by UHPLC-DAD-MS analysis. The note with it: pH 7.4.
For series [8], the system named is SH-SY5Y. Put plainly: Cytotoxicity against human SH-SY5Y cells assessed as change in ATP level at 1 uM measured after 48 hrs by CellTiter-Glo assay. It is filed as toxicity, cell-based. In outline: as §2

The record followed here is ChEMBL document CHEMBL5620402, “Development of submicromolar 17β-HSD10 inhibitors and their in vitro and in vivo evaluation” (Eur J Med Chem, 2023).

As to `COc1ccc2nc(NC(=O)Nc3ccc(O)c(C(F)(F)F)c3)sc2c1`, the logD (as a rule, the decadic logarithm of the distribution of all forms, ionised or not, between an organic phase and buffer at a given pH) in [1] was determined as 5.06. Also, the Activity is 13% in series [2]; 39.8% in [3]; 5.3% in the series listed under Sus scrofa; “Non-Toxic” in the series with HEK293; “Toxic” with SH-SY5Y [6]. For the same compound, the IC50 (commonly the point on the concentration scale where inhibition reaches its midpoint) in series [4] stood at 570 nM; in series [5] (read-out: IC50), 79000 nM. Also, in [4], the Ki – broadly, the dissociation constant of the complex between target and ligand, obtained from inhibition or displacement – turned out to be 440 nM. In addition, in series [7], the logP (in general, a log measure of how a compound divides between an organic and an aqueous phase) came out at 4.28.
Compound `NC(=O)c1ccc2nc(NC(=O)Nc3ccc(O)c(Cl)c3)sc2c1` had a logD in [1] of 3.34. The Activity in [2] was 38.3%; in [3], 50%; in the series filed under Sus scrofa, 25.2%; in the series with SH-SY5Y [8], “Non-Toxic”; in the series with HEK293 it was “Non-Toxic”; in the series with SH-SY5Y [6], “Non-Toxic”. The IC50 is 840 nM in [4] and “Not Active” in series [5]. In addition, the Ki in [4] was 650 nM. Further, in series [7], the logP stood at 3.32.
`O=C(Nc1ccc(O)c(Cl)c1)Nc1nc2ccc(C(=O)O)cc2s1`: the logD in series [1] amounted to 0.75. Besides, the Activity is 17.5% in series [2]; 50% in series [3]; 87.7% in the series listed under Sus scrofa; “Non-Toxic” in the series on SH-SY5Y [8]; “Non-Toxic” in the series with HEK293; “Non-Toxic” with SH-SY5Y [6]. Further, the IC50 in series [4] amounted to 310 nM; in series [5] (read-out: IC50), 85000 nM. In series [4], the Ki was 230 nM. The compound further returned a logP in series [7] of 1.19.
The compound `CC(=O)Nc1ccc2nc(NC(=O)Nc3ccc(O)c(Cl)c3)sc2c1` returned a logD in series [1] of 3.35. The Activity is 22% in series [2]; 49.5% in series [3]; 24.3% in the series listed under Sus scrofa; “Non-Toxic” in the series on SH-SY5Y [8]; “Non-Toxic” with HEK293; “Non-Toxic” with SH-SY5Y [6]. Besides, the values for the IC50 in series [4] and in [5] (read-out: IC50) were 340 nM and 5800 nM, respectively. Besides, the Ki in [4] worked out at 250 nM. Moreover, in [7], the logP stood at 3.66.
